Experimental data published in ChEMBL document CHEMBL1157861, “Phosphaisocoumarins as a new class of potent inhibitors for pancreatic cholesterol esterase” (Eur J Med Chem, 2010).
The source made the active and inactive calls. The calls are words filed in the database; no cut-off is given here.

Tests used:
[1] = Inhibition of pig pancreatic cholesterol esterase assessed as p-nitrophenylbutyrate hydrolysis after 1 min; set-up: species or system Sus scrofa
Procedure, shortened: (§1)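 Porcine pancreatic CEase (0.0125 mU) is pre-incubated for 1 min with varied inhibitor concentrations in 0.1 M sodium phosphate, pH 7.04, with 0.1 M NaCl. PNPB (0.1 mM) is then added and hydrolysis is followed by A405 for 1 min. Compounds are also checked at one fixed top concentration. Each concentration is run in triplicate and averaged.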

[2] = Inhibition of pig pancreatic cholesterol esterase assessed as p-nitrophenylbutyrate hydrolysis at 100 uM after 1 min; set-up: species or system Sus scrofa; procedure, shortened: as §1
[3] = Competitive inhibition of pig pancreatic cholesterol esterase assessed as p-nitrophenylbutyrate hydrolysis after 1 min by Lineweaver-Burke plot analysis; set-up: species or system Sus scrofa
Procedure, shortened: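 For kinetics, CEase (0.0125 mU) is pre-incubated 1 min with inhibitor in sodium phosphate buffer. PNPB is then added at 0.07–0.3 mM and the A405 change is followed for 1 min at each substrate level. Mechanism is assigned from the rate data across substrate and inhibitor concentrations.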

[4] = species on record: Sus scrofa; experiment: Reversible inhibition of pig pancreatic cholesterol after 6 hrs absence of p-nitrophenylbutyrate
Procedure, shortened: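 CEase and excess inhibitor are incubated without substrate in sodium phosphate buffer, pH 7.04, with 5% acetonitrile by volume, at 25 °C for up to 6 h. Samples are checked periodically by TLC.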

[5] = species on record: Sus scrofa; experiment: Reversible inhibition of pig pancreatic cholesterol esterase assessed as p-nitrophenylbutyrate hydrolysis after 1 min

| SMILES | IC50 [1] [µM] | other results |
| --- | --- | --- |
| O=P1(O)OC(c2ccccc2)=Cc2ccccc21 | 96.3 |  |
| CCOP1(=O)OC(c2ccc(OC)cc2)=C(Br)c2ccc(Cl)cc21 (centres undefined) | 47.9 |  |
| CCOP1(=O)OC(C2CC2)=Cc2ccc(Cl)cc21 (centres undefined) |  | IC50 [2]: Not Active |
| CCOP1(=O)OC(c2ccc(CC)cc2)=C(Cl)c2ccc(Cl)cc21 (centres undefined) | 8.9 |  |
| O=P1(O)OC(c2ccccc2)=C(Cl)c2ccc(Cl)cc21 | 14.6 |  |
| CCOP1(=O)OC(c2ccccc2)=Cc2ccc(OC)cc21 (centres undefined) | 77.4 |  |
| CCOP1(=O)OC(C2CC2)=C(Br)c2ccc(Cl)cc21 (centres undefined) |  | IC50 [2]: Not Active |
| O=P1(O)OC(c2ccccc2)=Cc2ccc(Cl)cc21 | 38.7 |  |
| CCCCC1=Cc2ccccc2P(=O)(OCC)O1 (centres undefined) |  | IC50 [2]: Not Active |
| CCCCC1=Cc2ccccc2P(=O)(O)O1 | 62.6 |  |
| CCOP1(=O)OC(c2ccccc2)=Cc2ccccc21 (centres undefined) | 63.6 |  |
| CCc1ccc(C2=Cc3ccc(Cl)cc3P(=O)(O)O2)cc1 | 58.4 |  |
| CCOP1(=O)OC(c2ccccc2)=C(Br)c2ccc(OC)cc21 (centres undefined) | 34.4 |  |
| CCOP1(=O)OC(c2ccccc2)=Cc2ccc(Cl)cc21 (centres undefined) | 56.9 |  |
| CCOP1(=O)OC(c2ccccc2)=C(C#Cc2ccccc2)c2ccccc21 (centres undefined) | 2.3 | Ki [3]: 1.9 µM; Activity [4]: inactive; Activity [5]: Active |
| CCCCC1=C(Br)c2ccc(Cl)cc2P(=O)(OCC)O1 (centres undefined) |  | IC50 [2]: Not Active |
| CCCCC1=C(Br)c2ccccc2P(=O)(OCC)O1 (centres undefined) |  | IC50 [2]: Not Active |
| CCOP1(=O)OC(C2CC2)=C(Br)c2ccc(OC)cc21 (centres undefined) |  | IC50 [2]: Not Active |
| CCOP1(=O)OC(c2ccccc2)=C(Cl)c2ccc(Cl)cc21 (centres undefined) | 34.8 |  |
| CCOP1(=O)OC(c2ccc(CC)cc2)=C(Br)c2ccc(Cl)cc21 (centres undefined) | 6.4 |  |
| CCOP1(=O)OC(c2ccccc2)=C(I)c2ccccc21 (centres undefined) | 30.3 |  |
| CCCCC1=C(Cl)c2ccc(Cl)cc2P(=O)(OCC)O1 (centres undefined) |  | IC50 [2]: Not Active |
| COc1ccc2c(c1)P(=O)(O)OC(c1ccccc1)=C2Br | 57.4 |  |

| SMILES | IC50 [1] [µM] | other results |
| --- | --- | --- |
| CCCCC1=C(Cl)c2ccccc2P(=O)(OCC)O1 (centres undefined) |  | IC50 [2]: Not Active |
| CCCCC1=Cc2ccc(Cl)cc2P(=O)(OCC)O1 (centres undefined) | 43.1 |  |
| CCOP1(=O)OC(c2ccc(CC)cc2)=C(I)c2ccc(Cl)cc21 (centres undefined) | 4.8 | Ki [3]: 4.2 µM; Activity [4]: inactive; Activity [5]: Active |
| CCOP1(=O)OC(c2ccc([N+](=O)[O-])cc2)=Cc2ccc(Cl)cc21 (centres undefined) | > 100 |  |
| CCOP1(=O)OC(c2ccccc2)=C(I)c2ccc(OC)cc21 (centres undefined) | 54.5 |  |
| CCOP1(=O)OC(c2ccc(OC)cc2)=C(I)c2ccc(Cl)cc21 (centres undefined) | 26.2 |  |
| CCOP1(=O)OC(c2ccccc2)=C(Cl)c2ccc(OC)cc21 (centres undefined) | 89.6 |  |
| CCOP1(=O)OC(C2CC2)=C(Cl)c2ccc(OC)cc21 (centres undefined) | > 150 |  |
| CCOP1(=O)OC(c2ccccc2)=C(Br)c2ccccc21 (centres undefined) | 18.9 |  |
| COc1ccc2c(c1)P(=O)(O)OC(c1ccccc1)=C2 | 102 |  |
| O=P1(O)OC(c2ccccc2)=C(Br)c2ccccc21 | 14.1 |  |
| CCOP1(=O)OC(c2ccccc2)=C(I)c2ccc(Cl)cc21 (centres undefined) | 47.9 |  |
| CCOP1(=O)OC(C2CC2)=C(Cl)c2ccc(Cl)cc21 (centres undefined) | > 100 |  |
| CCOP1(=O)OC(CO)=Cc2ccc(OC)cc21 (centres undefined) | 79.4 |  |
| CCOP1(=O)OC(c2ccccc2)=C(Br)c2ccc(Cl)cc21 (centres undefined) | 51.2 |  |
| CCCCC1=C(I)c2ccccc2P(=O)(OCC)O1 (centres undefined) |  | IC50 [2]: Not Active |
| CCOP1(=O)OC(c2ccccc2)=C(Cl)c2ccccc21 (centres undefined) | 12.7 |  |
| CCOP1(=O)OC(c2ccc(CC)cc2)=C(C#Cc2ccccc2)c2ccc(Cl)cc21 (centres undefined) | 8.5 |  |
| O=P1(O)OC(c2ccccc2)=C(Cl)c2ccccc21 | 1.9 | Ki [3]: 1.4 µM; Activity [4]: inactive; Activity [5]: Active |
| CCOP1(=O)OC(c2ccc(CC)cc2)=C(CC(=O)c2ccccc2)c2ccc(Cl)cc21 (centres undefined) | 5.1 |  |
| CCOP1(=O)OC(C2CC2)=C(I)c2ccc(Cl)cc21 (centres undefined) |  | IC50 [2]: Not Active |
| CCOP1(=O)OC(c2ccc(CC)cc2)=Cc2ccc(Cl)cc21 (centres undefined) | 40.3 |  |
